# From PubChem BioAssay
# TAAR1 ag = human TAAR1 agonism; Q96RJ0; CHO RD-HGA16 TAAR1, Fluo-8 calcium fluorescence; vehicle wells 0%, saturating PEA agonist 100%; activation, % at 3 µM; actives 0.99% (n = 360,000); AID 624467;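 active means activation above the mean activation of all test compounds in the run plus 3 SD, cut at about 38% in these data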
#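 Benchmarks: low control DMSO, high control PEA (EC100); System: CHO RD-HGA16 cells carrying human TAAR1 plus Gα16; Detection: Fluo-8 fluorescence, 5 s baseline then 140 s kinetic read; Schedule: 17-24 h plating, Fluo-8 75 min 37 °C, 30 min RT; Read-out basis: % activation from peak over basal fluorescence ratio, DMSO-to-PEA scaled.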
# OX1R antag-1 = antagonists of human orexin 1 receptor; AID 434989; inhibition, % at 5 µM; actives 0.43% (n = 330,000); CHO/OX1R cells, Fluo-8 calcium fluorescence, orexin A; O43613;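 active means inhibition above its plate's threshold, mean inhibition of all tested compounds on the plate plus 3 SD, cut at about 37% in these data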;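 further: 0% = orexin A challenge wells and 100% = SB-334867-A antagonist wells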
# CHO parental Ca = signal in parental CHO cells, OX1R antagonist counter-screen; inhibition, % at 5.6 µM; parental CHO-K1, ATP-induced calcium, Fluo-8 fluorescence; actives 0.63% (n = 330,000);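 active means inhibition above that plate's mean sample inhibition plus 3 SD, cut at about 26% in these data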;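 further: 0% = ATP-challenged DMSO wells and 100% = DMSO wells without ATP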
#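 test system = CHO parental line | reagent = ATP stimulus | measured by = intracellular calcium via Fluo-8 no-wash fluorescent dye | control set = ATP and no-ATP DMSO wells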
# GPR7 antagonist = human neuropeptides B/W receptor 1 antagonism; GPR7-expressing cells, fluorescence antagonist assay; actives 1.1% (n = 290,000); P48145; inhibition, % at 4.4 µM; in the data active means inhibition above about 16%, passing the limit was not always enough;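 further: cells stimulated with the agonist NPW; 0% = agonist with vehicle and 100% = vehicle without agonist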
# Target sequence (P48145 whole entry, looked up): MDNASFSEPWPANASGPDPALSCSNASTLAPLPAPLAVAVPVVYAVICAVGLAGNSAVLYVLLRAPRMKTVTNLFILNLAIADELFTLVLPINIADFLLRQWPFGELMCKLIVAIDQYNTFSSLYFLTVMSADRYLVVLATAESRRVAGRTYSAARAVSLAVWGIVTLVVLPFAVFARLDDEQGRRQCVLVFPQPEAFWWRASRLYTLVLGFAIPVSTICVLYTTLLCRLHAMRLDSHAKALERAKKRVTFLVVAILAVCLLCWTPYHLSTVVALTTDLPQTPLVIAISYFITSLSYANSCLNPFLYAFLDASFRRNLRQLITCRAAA
# TAAR1 antag = human TAAR1 antagonism; Q96RJ0; CHO RD-HGA16 TAAR1, Fluo-8 calcium fluorescence, antagonist; inhibition, % at 3 µM; actives 1.5% (n = 360,000);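 active means inhibition above a per-plate cutoff, the mean inhibition of test compounds on that plate plus 3 SD, cut at about 49% in these data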;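 further: 0% = DMSO plus EC80 beta-PEA response and 100% = DMSO alone without agonist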
#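 Assay system: CHO-derived RD-HGA16 cells stably expressing human TAAR1 plus Gα16. Timing: 140 s kinetic read after compound, 140 s after agonist. Technique: kinetic Fluo-8 calcium fluorescence measurement. Measure: % inhibition of agonist calcium response.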
# OX1R antag-2 = blocks the human orexin 1 receptor; actives 1.8% (n = 330,000); OX1R-expressing cells, FRET antagonist read-out; O43613; inhibition, % at 6.6 µM; in the data active means inhibition mostly above about 38%, no sharp cut-off; inactive means mostly below about 40%;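 further: 0% = agonist challenge alone and 100% = reference antagonist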
# TAAR1 ag conf = confirmation of human TAAR1 agonists; activation, % at 3 µM; shares compounds with TAAR1 ag; CHO RD-HGA16 TAAR1, Fluo-8 calcium fluorescence; scaled: DMSO 0%, maximal phenethylamine 100%; actives 82% (n = 2,400);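 active means activation above a cutoff set at the run's mean compound activation plus 3 SD, cut at about 39% in these data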
# Ga16 nonsel ag = nonselective agonism, TAAR1 counter-screen | CHO-Ga16 parental, Fluo-8 calcium fluorescence; normalized to maximal ATP response, DMSO zero | shares compounds with TAAR1 ag | actives 50% (n = 2,400) | activation, % at 3 µM;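 active means activation above the run cutoff, the mean activation over all tested wells plus 3 SD, cut at about 12% in these data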;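 further: 0% = DMSO wells and 100% = maximal ATP response on the peak over basal ratio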
# TAAR1 desensitize = counter-screen for human TAAR1 agonists: agonists that desensitize TAAR1. inhibition, % at 3 µM. CHO RD-HGA16 hTAAR1, Fluo-8 calcium, beta-PEA response inhibition. shares compounds with TAAR1 ag. actives 46% (n = 2,400). AID 651951;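 active means inhibition above the run cutoff, the mean inhibition of all test compounds plus 3 SD, cut at about 49% in these data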;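 further: beta-PEA stimulus applied at its EC80; loss of beta-PEA calcium signal after compound pretreatment read as receptor desensitization; 0% = DMSO with beta-PEA at EC80 and 100% = DMSO alone without agonist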
# Ga16 nonsel ant = nonselective Ga16 antagonist in TAAR1 agonist counter-screen | shares compounds with TAAR1 ag | CHO-Ga16 ATP-induced calcium, Fluo-8 fluorescence | inhibition, % at 3 µM | actives 39% (n = 2,400);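 active means inhibition above the plate's mean compound inhibition plus 3 SD, computed per plate, cut at about 22% in these data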;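 further: 0% = EC80 ATP with DMSO and 100% = DMSO wells without ATP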
# * marks the source's active call; other numbers are inactive results; · = no result shown. Most compounds without a hit are left out; they make up all but 4.6% or so of the library.
SMILES,TAAR1 ag,OX1R antag-1,CHO parental Ca,GPR7 antagonist,TAAR1 antag,OX1R antag-2,TAAR1 ag conf,Ga16 nonsel ag,TAAR1 desensitize,Ga16 nonsel ant
O=C(O)C1C2C=CC(C2)C1C(=O)NCCc1ccccc1 (configuration not stated),84*,-3,-7,-11,92*,11,96*,2,94*,2
Cc1ccc(NS(=O)(=O)c2ccc(C(=O)N3CC(C)CC(C)C3)cc2)cc1 (configuration not stated),141*,63*,64*,·,102*,0,128*,91*,106*,89*
C=CC[C@@H](CC(=O)N(CCO)Cc1ccccc1)C(=O)NC[C@H](OC(=O)[C@@H](CC=C)CC(=O)OC(C)(C)C)c1ccccc1,63*,0,-20,·,71*,11,69*,21*,63*,30*
COc1cc(C(=O)Nc2ccc([N+](=O)[O-])cn2)cc(OC)c1OC,1,-18,-2,-7,-17,17,·,·,·,·
Cc1ccc(NC(=O)CSc2ncn[nH]2)c([N+](=O)[O-])c1,0,1,-10,·,8,16,·,·,·,·
COc1ccc(/C=C/C(=O)Nc2ccccc2C(F)(F)F)cc1,48*,-13,-8,1,29,2,16,9,19,16
COc1ccccc1OCc1nnc(SCC(=O)NCc2ccco2)n1Cc1ccco1,9,-31,-11,1,2,6,·,·,·,·
COc1ccc(/C=C2/SC(=S)N(Cc3ccccc3)C2=O)cc1O,15,·,·,-18,-44,·,·,·,·,·
O=C(OCc1ccccc1)N1CCC2CC1c1ccc(/C=C/CCCCl)cc12 (configuration not stated),7,·,·,·,-17,·,·,·,·,·
COc1ccccc1CCn1cnc(-c2ccccc2OC)c1C(C)C,52*,·,·,·,29,·,79*,7,60*,14
COC(=O)[C@@]12C[C@@H](CC(=O)NCc3cccc4ccccc34)C(=O)N(Cc3ccccc3)C1=CCC(C)(C)C2,2,·,·,·,-21,·,·,·,·,·
O=C(O)C1CCCCC1C(=O)NCCc1ccccc1 (configuration not stated),98*,-12,-6,8,86*,0,106*,1,92*,10
CCCCCc1c(-c2ccc(Br)cc2)ncn1CCc1ccccc1OC,71*,·,·,·,27,·,74*,7,48,25*
Cc1cccc(C)c1NC(=O)C1(C)CSCC(=O)N1CCC(C)C (configuration not stated),0,·,·,·,-15,·,·,·,·,·
O=C(/C=C/c1ccccc1)N1CCC(c2ccccc2)C1 (configuration not stated),-1,-18,-10,-2,0,4,·,·,·,·
O=c1oc(C2(O)CCCCC2)cc2ccc(Br)cc12,10,-4,-16,·,25,1,·,·,·,·
CN(C(=O)C=Cc1ccco1)c1ccccc1,2,·,·,·,6,·,·,·,·,·
CCOC(=O)[C@]12CCCC=C1N(Cc1ccc(Cl)cc1Cl)C(=O)[C@H](CC(=O)NCc1cccs1)C2,-1,·,·,·,-3,·,·,·,·,·
COc1ccc(C(CCN2CCCC(C)C2)c2c(OC)cc(OC)c3c(-c4ccccc4)cc(=O)oc23)cc1 (configuration not stated),56*,11,3,·,45,16,47*,37*,47,42*
CCOc1ccc(/C=N/NC(=O)CN2CCCCCCC2)cc1,1,-19,1,9,-10,2,·,·,·,·
Cc1cc(C)cc(-n2c(C)cc(/C=N/NC(=O)CSc3ncccn3)c2C)c1,45*,-10,-18,-4,27,4,50*,32*,55*,33*
Cc1cccc(/C=C/C(=O)c2ccc([N+](=O)[O-])o2)c1,37,-2,-12,·,33,12,·,·,·,·
O=C(O)C1CC(=O)N(CCc2ccccc2)C1 (configuration not stated),44*,-18,0,-1,17,0,72*,3,0,6
NC(N)=N/N=C(\N=Nc1ccccc1)c1ccc(Cl)cc1,49*,·,·,·,28,·,76*,38*,77*,50*
CC1CCN(c2ccc(NC(=O)Cc3ccccc3)cc2)CC1,84*,-7,32,-19,53*,15,-1,20*,1,13
O=C(/C=C/c1ccc([N+](=O)[O-])cc1)N1CCN(Cc2ccccc2)CC1,2,-6,4,27,-2,37,·,·,·,·
O=C(COC(=O)c1ccc(-c2ccccc2)cc1)Nc1ccccc1-c1ccccc1,2,-10,1,-12,43,8,·,·,·,·
CC(=O)NNC(=S)NC(=O)C(c1ccccc1)c1ccccc1,49*,-18,-16,-2,19,13,28,20*,27,25*
